The values that follow come from ChEMBL document CHEMBL1122443, “Synthesis and antitumor evaluation of selected 5,6-disubstituted 1(2)H-indazole-4,7-diones” (1983).

The structures appear in SMILES notation. Calls of active or inactive are those of the source. The calls are words filed in the database; no cut-off is given here.

Assay [1] concerns Mus musculus. In words: Antitumor activity in CF1 mice bearing Ehrlich ascites carcinoma measured as percentage inhibition at 5 mg/kg. The assay is classed as functional. In a few lines: (§1)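 Ehrlich ascites model in male CF1 mice (22–25 g): 2 × 10⁶ cells ip on day 0, ip dosing days 1–8, kill on day 9. Percent inhibition = 100 − [(treated volume × treated ascrit)/(control volume × control ascrit)]. Greater than 80% was taken as significant. Vehicle was 0.05% Tween 80, alone or with 5% absolute EtOH. 6-Mercaptopurine was the positive control.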

Assay [2] deals with Mus musculus. In words: Antitumor activity in CF1 mice bearing Ehrlich ascites carcinoma measured as percentage inhibition at 1 mg/kg. The assay is classed as functional. The method in brief: (§2)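 In the Ehrlich ascites model, male CF1 mice (22–25 g) received 2 × 10⁶ cells ip on day 0 and compound ip on days 1–8, with a vehicle of 0.05% Tween 80 ± 5% EtOH. Ascites volume and ascrit were taken on day 9. % inhibition = 100 − [(vol × ascrit, treated)/(vol × ascrit, control)], with >80% taken as significant.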

Assay [3] relates to Mus musculus. As to the kind of experiment: Antitumor activity in CF1 mice bearing Ehrlich ascites carcinoma measured as percentage inhibition at 10 mg/kg. The assay is classed as functional. The method in brief: as §2
The subject of assay [4] is Mus musculus. In words: Antitumor activity in CF1 mice bearing Ehrlich ascites carcinoma measured as survivors on day 9 at 1 mg/kg; 6/6. In kind it is functional.
The subject of assay [5] is Mus musculus. In words: Antitumor activity in CF1 mice bearing Ehrlich ascites carcinoma measured as survivors on day 9 at 10 mg/kg; 5/6. In kind it is functional.
In assay [6] the test system is Mus musculus. As to the kind of experiment: Antitumor activity in CF1 mice bearing Ehrlich ascites carcinoma measured as survivors on day 9 at 12 mg/kg; 0/6. The assay is classed as functional.
The test system of assay [7] is Mus musculus. In words: Antitumor activity in CF1 mice bearing Ehrlich ascites carcinoma measured as ascites volume at 1 mg/kg. In kind it is functional. In a few lines: (§3)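 Ehrlich ascites cells (2 × 10⁶) were implanted ip in male CF1 mice (22–25 g) on day 0. Dosing was ip on days 1–8 in 0.05% Tween 80 or 5% EtOH/0.05% Tween 80, with vehicle controls. Mice were killed on day 9, and ascites fluid volume per mouse was measured.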

Assay [8] relates to Mus musculus. As to the kind of experiment: Antitumor activity in CF1 mice bearing Ehrlich ascites carcinoma measured as ascites volume at 5 mg/kg. In kind it is functional. In a few lines: (§4)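 Male CF1 mice (22–25 g) received 2 × 10⁶ Ehrlich carcinoma cells ip on day 0. Dosing was ip daily on days 1–8, with sacrifice on day 9. Ascites fluid volume per mouse and ascrit (packed cell volume) were measured for each group. Vehicle was 0.05% Tween 80, or 5% absolute EtOH in 0.05% Tween 80, used for both compound and control. 6-Mercaptopurine was the positive control.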

Assay [9] concerns Mus musculus. As to the kind of experiment: Average days survived for treated / average days survived for control at 1 (mg/kg); 10.8/9.2. In kind it is functional.
Assay [10] has as its system Mus musculus. As to the kind of experiment: Antitumor activity in CF1 mice bearing Ehrlich ascites carcinoma measured as survivors on day 9 at 5 mg/kg; 5/5. The assay is classed as functional.
In assay [11] the test system is Mus musculus. In words: Antitumor activity in CF1 mice bearing Ehrlich ascites carcinoma measured as percent ascrit packed cell volume at 1 mg/kg. The assay is classed as functional. The method in brief: (§5)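 CF1 male mice (22–25 g) were inoculated ip with 2 × 10⁶ Ehrlich cells on day 0 and treated ip on days 1–8 in 0.05% Tween 80 or 5% EtOH/0.05% Tween 80 vehicle. On day 9 the mice were sacrificed, and the ascrit (packed cell volume) of the ascites fluid was determined.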

Assay [12] has as its system Mus musculus. In words: Antitumor activity in CF1 mice bearing Ehrlich ascites carcinoma measured as percent ascrit packed cell volume at 10 mg/kg. In kind it is functional. The method in brief:
as §5

Assay [13] concerns Mus musculus. As to the kind of experiment: Antitumor activity in CF1 mice bearing Ehrlich ascites carcinoma measured as percent ascrit packed cell volume at 5 mg/kg. The assay is classed as functional. In a few lines:
as §4

The subject of assay [14] is Mus musculus. As to the kind of experiment: Anti tumor activity in mice bearing lymphocytic leukemia P-388 at 1 mg/kg. In kind it is functional. In a few lines: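 Male BDF1 mice (20–23 g) were inoculated ip with 1 × 10⁶ P-388 leukemia cells on day 0. Compound was given ip once daily on days 1–14 in 0.05% Tween 80 vehicle, with a vehicle control group and 5-fluorouracil as positive control. Activity was scored as % T/C, average days survived treated/control, with >125% taken as significant.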

In assay [15] the test system is Mus musculus. As to the kind of experiment: Antitumor activity in CF1 mice bearing Ehrlich ascites carcinoma measured as ascites volume at 10 mg/kg. In kind it is functional. The method in brief:
as §3

In assay [16] the test system is Mus musculus. In words: Antitumor activity in CF1 mice bearing Ehrlich ascites carcinoma measured as survivors on day 9 at 3 mg/kg; 3/6. In kind it is functional.
Assay [17] has as its system Mus musculus. As to the kind of experiment: Antitumor activity in CF1 mice bearing Ehrlich ascites carcinoma measured as ascites volume at 3 mg/kg. In kind it is functional. In a few lines:
as §4

The subject of assay [18] is Mus musculus. In words: Average days survived for treated / average days survived for control at 1 (mg/kg); 10.2/9.2. In kind it is functional.
Assay [19] deals with Mus musculus. In words: Antitumor activity in CF1 mice bearing Ehrlich ascites carcinoma measured as percentage inhibition at 3 mg/kg. The assay is classed as functional. The method in brief: as §1
The subject of assay [20] is Mus musculus. In words: Antitumor activity in CF1 mice bearing Ehrlich ascites carcinoma measured as percent ascrit packed cell volume at 3 mg/kg. The assay is classed as functional. In a few lines: as §4
Assay [21] relates to Mus musculus. In words: Antitumor activity in CF1 mice bearing Ehrlich ascites carcinoma measured as percentage inhibition at 8 mg/kg. In kind it is functional. The method in brief: as §1
The subject of assay [22] is Mus musculus. As to the kind of experiment: Antitumor activity in CF1 mice bearing Ehrlich ascites carcinoma measured as survivors on day 9 at 3 mg/kg; 5/6. In kind it is functional.
The subject of assay [23] is Mus musculus. In words: Antitumor activity in CF1 mice bearing Ehrlich ascites carcinoma measured as ascites volume at 8 mg/kg. In kind it is functional. The method in brief:
as §4

Assay [24] concerns Mus musculus. In words: Antitumor activity in CF1 mice bearing Ehrlich ascites carcinoma measured as survivors on day 9 at 5 mg/kg; 4/6. In kind it is functional.
The subject of assay [25] is Mus musculus. In words: Antitumor activity in CF1 mice bearing Ehrlich ascites carcinoma measured as survivors on day 9 at 8 mg/kg; 4/6. The assay is classed as functional.
Assay [26] concerns Mus musculus. As to the kind of experiment: Antitumor activity in CF1 mice bearing Ehrlich ascites carcinoma measured as percentage inhibition at 3 mg/kg; IA= inactive. In kind it is functional, organism-based. On the set-up: dose 3 mg/kg. In a few lines: as §2
Assay [27] relates to Mus musculus. As to the kind of experiment: Antitumor activity in CF1 mice bearing Ehrlich ascites carcinoma measured as percent ascrit packed cell volume at 8 mg/kg. The assay is classed as functional. The method in brief:
as §4

A word on the inhibition in vivo: it is the drop in the measured response relative to a control, in per cent. Lower therefore signals a weak effect. What is called T/C is the result in the treated group divided by that in the control group, in per cent.

Consider `Cn1cc2c(n1)C(=O)C(Cl)=C(N1CC1)C2=O`, for which, in the assay on Mus musculus [1], at 5 mg/kg the inhibition in vivo was 83.7%. In addition, the inhibition in vivo at 1 mg/kg in the assay on Mus musculus [2] was 72.9%. The compound also had an inhibition in vivo at 10 mg/kg in the assay with Mus musculus [3] of 96.3%. Moreover, the Survivors with Mus musculus [4] was determined as 6; with Mus musculus [5], 5; with Mus musculus [6] it was 0; in the assay with Mus musculus [10] it was 5. Besides, the ascites volume was 0.8 ml mouse-1 in the assay on Mus musculus [7], 0.7 ml mouse-1 in the assay with Mus musculus [8] and 0.44 ml mouse-1 with Mus musculus [15]. The “Average survival (days)” value with Mus musculus [9] came out at 10.8. For the same compound, the packed cell volume in the assay with Mus musculus [11] was found to be 12.7%; in the assay with Mus musculus [12], 8.4%; in the assay with Mus musculus [13], 36.2%. Further, in the assay on Mus musculus [14], the T/C is on record as 117%.

Turning to `Cc1noc2c1C(=O)C(Cl)=C(Cl)C2=O`, in the assay on Mus musculus [1], 5 mg/kg produced 100% inhibition in vivo. Further, the Survivors came to 3 in the assay on Mus musculus [16] and 5 with Mus musculus [10]. Besides, the ascites volume in the assay on Mus musculus [17] and with Mus musculus [8] was 0 ml mouse-1 throughout. Further, the “Average survival (days)” value in the assay with Mus musculus [18] was 10.2. In addition, the inhibition in vivo at 3 mg/kg in the assay on Mus musculus [19] is 100%. In addition, the packed cell volume in the assay on Mus musculus [20] and in the assay on Mus musculus [13] was 0% each time. In the assay with Mus musculus [14], this compound displayed a T/C of 111%.

With `CC(=O)NC1=C(Cl)C(=O)c2c(cnn2C(C)=O)C1=O`, in the assay with Mus musculus [1], 5 mg/kg produced 95.6% inhibition in vivo. Besides, in the assay with Mus musculus [21], testing at 8 mg/kg gave an inhibition in vivo of 25.5%. For the same compound, the Survivors is given as 5 in the assay with Mus musculus [22], 4 in the assay on Mus musculus [24] and 4 in the assay on Mus musculus [25]. In addition, the ascites volume in the assay with Mus musculus [17] is recorded as 2.9 ml mouse-1; with Mus musculus [8], 0.3 ml mouse-1; with Mus musculus [23], 0.75 ml mouse-1. Besides, the inhibition entry with Mus musculus [26] is “inactive”. Besides, the packed cell volume with Mus musculus [20] is given as 45.5%; in the assay with Mus musculus [13], 5.9%; in the assay on Mus musculus [27], 31.7%.
